# Assay results as given in ChEMBL document CHEMBL1123506, “Unsaturated heterocyclic amines as potent time-dependent inhibitors of dopamine beta-hydroxylase” (J Med Chem, 1986).
# Columns and labels:
# [1] = molecular target: T1, Dopamine beta-hydroxylase (Bos taurus, UniProt P15101); test: Compound was determined for the kinetic constant against Dopamine beta hydroxylase purified from beef adrenals, inhibitory constant (Ki)
# T1 sequence (P15101 whole entry): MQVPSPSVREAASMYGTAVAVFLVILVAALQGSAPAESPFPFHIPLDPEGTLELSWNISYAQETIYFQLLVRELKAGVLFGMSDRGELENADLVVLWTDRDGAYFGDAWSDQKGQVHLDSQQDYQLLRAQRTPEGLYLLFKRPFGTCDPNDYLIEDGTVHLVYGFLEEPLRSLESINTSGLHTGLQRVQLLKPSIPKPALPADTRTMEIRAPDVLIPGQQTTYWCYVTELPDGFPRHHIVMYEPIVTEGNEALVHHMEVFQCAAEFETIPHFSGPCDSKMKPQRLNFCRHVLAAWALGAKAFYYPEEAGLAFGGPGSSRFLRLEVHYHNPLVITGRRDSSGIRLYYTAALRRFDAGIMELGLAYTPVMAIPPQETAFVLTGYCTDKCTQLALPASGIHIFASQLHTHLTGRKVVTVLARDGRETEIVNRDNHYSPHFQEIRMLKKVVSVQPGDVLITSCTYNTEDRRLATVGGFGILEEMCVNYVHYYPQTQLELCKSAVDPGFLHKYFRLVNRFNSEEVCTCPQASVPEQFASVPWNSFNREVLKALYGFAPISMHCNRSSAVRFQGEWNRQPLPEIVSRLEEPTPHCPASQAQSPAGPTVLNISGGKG
# Method in brief: (§1)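 Bovine adrenal DBH, purified to homogeneity. Aliquots withdrawn at timed intervals and diluted into assay medium with 1 mM tyramine. Residual activity measured as octopamine formed, by reverse-phase HPLC with fluorescence detection. KI and kcat from Kitz–Wilson plot of t1/2 versus 1/I; kcat/KI calculated.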
# [2] = molecular target: T2, Dopamine beta-hydroxylase (Bos taurus) (UniProt P15101); test: Compound was determined for the kinetic constant against Dopamine beta hydroxylase purified from beef adrenals, catalytic constant (kcat); method in brief: as §1
# T2 sequence (whole entry): T1 sequence (P15101 whole entry)
# Rattus norvegicus [3] = test: Compound was evaluated for the antihypertensive activity against DBH in conscious spontaneously hypertensive rats at the 30 doses (mg/Kg ip) after >1h. (MBP= mean arterial blood pressure); assay type: functional, Artery
# Method in brief: (§2)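 Conscious spontaneously hypertensive rats dosed intraperitoneally at 10, 30 or 100 mg/kg, n = 4–6 per group. Read-out is maximal change in mean arterial blood pressure (mmHg, mean ± SD), with duration of response in hours.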
# Rattus norvegicus [4] = test: Compound was evaluated for the antihypertensive activity against DBH in conscious spontaneously hypertensive rats at the 100 doses (mg/Kg ip). (MBP= mean arterial blood pressure)
# [5] = The ratio of Kinetic constant K cat / Ki of Dopamine Beta-hydroxylase inhibitor.; method in brief: as §1
# Rattus norvegicus [6] = test: Compound was evaluated for the antihypertensive activity against DBH in conscious spontaneously hypertensive rats at the 30 doses (mg/Kg ip) after 9 hr (MBP= mean arterial blood pressure); assay type: functional, Artery
# Method in brief: (§3)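 Conscious spontaneously hypertensive rats received a single intraperitoneal dose; the paper's dose levels were 10, 30 and 100 mg/kg. Mean arterial blood pressure was monitored. Values are the maximal change in mmHg and the duration of the response in h. Groups were n = 4–6, reported as mean ± SD.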
# Rattus norvegicus [7] = test: Compound was evaluated for the antihypertensive activity against DBH in conscious spontaneously hypertensive rats at the 10 doses (mg/Kg ip) after 1h.; assay type: functional; method in brief: as §2
# Rattus norvegicus [8] = test: Compound was evaluated for the antihypertensive activity against DBH in conscious spontaneously hypertensive rats at the 100 doses (mg/Kg ip) after 70h.; assay type: functional; method in brief: as §2
# Rattus norvegicus [9] = test: Compound was evaluated for the antihypertensive activity against DBH in conscious spontaneously hypertensive rats at the 30 doses (mg/Kg ip) after 43h.; assay type: functional; method in brief: as §2
# Rattus norvegicus [10] = test: Compound was evaluated for the antihypertensive activity against DBH in conscious spontaneously hypertensive rats at the 30 doses (mg/Kg i.p.) after 3hr.; assay type: functional; method in brief: as §3
# Rattus norvegicus [11] = test: Compound was evaluated for the antihypertensive activity against DBH in conscious spontaneously hypertensive rats at the 30 doses (mg/Kg ip) after 30h.; assay type: functional; method in brief: as §2
# Rattus norvegicus [12] = test: Compound was evaluated for the antihypertensive activity against DBH in conscious spontaneously hypertensive rats at the 100 doses (mg/Kg ip) after 79h.; assay type: functional; method in brief: as §2
# Rattus norvegicus [13] = test: Compound was evaluated for the antihypertensive activity against DBH in conscious spontaneously hypertensive rats at the 30 doses (mg/Kg ip) after 6h.; assay type: functional; method in brief: as §2
# Rattus norvegicus [14] = test: Compound was evaluated for the antihypertensive activity against DBH in conscious spontaneously hypertensive rats at the 100 doses (mg/Kg ip) after 3h.; assay type: functional; method in brief: as §2
# Rattus norvegicus [15] = test: Compound was evaluated for the antihypertensive activity against DBH in conscious spontaneously hypertensive rats at the 100 doses (mg/Kg ip) after 2 hr.; assay type: functional; method in brief: as §2
# Rattus norvegicus [16] = test: Compound was evaluated for the antihypertensive activity against DBH in conscious spontaneously hypertensive rats at the 30 doses (mg/Kg ip) after 1h.; assay type: functional; method in brief: as §2
Ki [1] [µM],k cat [2],k cat/Ki [5] [M⁻¹ s⁻¹],SMILES,other results
2150,0.00163 s⁻¹,0.733,C=C(CNC)c1cccs1,Max MBP (Rattus norvegicus [3]): -23 mmHg; Max MBP (Rattus norvegicus [4]): -16 mmHg
13000,0.04 -1/min,0.05,C=C(CN)c1ccccc1,–
35,0.124 -1/min,59,C=C(CN)c1cccs1,Max MBP (Rattus norvegicus [7]): -19 mmHg; Max MBP (Rattus norvegicus [8]): -34 mmHg; Max MBP (Rattus norvegicus [9]): -36 mmHg
410,0.13 -1/min,5.28,C=C(CN)c1ccco1,Max MBP (Rattus norvegicus [11]): -26 mmHg; Max MBP (Rattus norvegicus [7]): -10 mmHg; Max MBP (Rattus norvegicus [12]): -69 mmHg
230,0.077 -1/min,5.57,C=C(CN)c1ccoc1,Max MBP (Rattus norvegicus [13]): -20 mmHg; Max MBP (Rattus norvegicus [14]): -21 mmHg
570,0.147 -1/min,4.28,C=C(CN)c1ccsc1,Max MBP (Rattus norvegicus [15]): -54 mmHg; Max MBP (Rattus norvegicus [16]): -18 mmHg

SMILES,Ki [1] [µM],k cat [2],k cat/Ki [5] [M⁻¹ s⁻¹],other results
C=C(c1cccs1)C(C)N (stereo unspecified),360,0.000967 s⁻¹,2.68,Max MBP (Rattus norvegicus [6]): -16 mmHg
NCC#Cc1ccccc1,21,0.07 -1/min,55.5,Max MBP (Rattus norvegicus [10]): -13 mmHg
CC#Cc1ccccc1,20000,0.06 -1/min,0.1,–
